The series can be described thus: Toxicity liver stage against HepG2, at 10uM. Format: cell-based. Set-up: test concentration 10 uM, cell line HepG2-A16-CD81EGFP. The conditions noted are these: human, HepG2-A16-CD81EGFP cells; read-out: INHIBITION
An outline of the steps:
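Uninfected HepG2-A16-CD81EGFP cells, 3 × 10^3 per well, 1536-well, plated on prespotted compound at 10 μM final, parasite-free screening media added to match infected plates; puromycin 10 μM positive, DMSO 0.5% negative; run in parallel with 48 h PbLuc assay at 37 °C, 5% CO2; viability by CellTiter-Glo luminescence, normalized to controls.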

The text below walks through data of ChEMBL document CHEMBL4513216, “Probing the Open Global Health Chemical Diversity Library for Multistage-Active Starting Points for Next-Generation Antimalarials” (ACS Infect Dis, 2020).

Each structure is given as a SMILES string.

`COc1cc(C)nc(N2CCN(C(=O)COC3CCCC3)CC2)n1`: the cytotoxicity at 10 µM is -3.78%. On to `O=C(O)C1CN(c2cncc(Cc3ccccc3F)n2)C1`, for which the cytotoxicity at 10 µM is 5.7%. Next, `O=C(CN1CCN(CC2CCOc3ccccc3C2)CC1)N1CCCC1` (configuration not stated): -4.02%.

Take `CS(=O)(=O)Cc1nc(CCc2ccccc2)nn1-c1ccccn1`: the cytotoxicity at 10 µM was found to be 3.36%. `Cc1c(Br)cccc1C(=O)NCCC1CCCNC1` (configuration not stated): the cytotoxicity at 10 µM is -11.7%. `CCC(NCc1ccccn1)c1ccccc1OCC(=O)NC` (configuration not stated): the cytotoxicity at 10 µM was determined as 11.3%. For the compound `COc1cccc(CN2CCC3(CC2)CCN(c2ncc(F)cn2)C3)c1`, the cytotoxicity at 10 µM turned out to be 1.42%. Take `COc1ccc(S(=O)(=O)N[C@H]2CN(C(C)=O)C[C@@H]2C2CC2)cc1C`: the cytotoxicity at 10 µM worked out at 4.57%. As for `c1cc(-c2c[nH]c([C@@H]3COCCN3Cc3ncc[nH]3)n2)ccn1`, the cytotoxicity at 10 µM worked out at 4.99%. For `C=C(C)CN(CC)C(=O)c1cc(F)ccc1N1CCN(C)CC1`, the cytotoxicity at 10 µM was -1.18%. Next, `CCn1nc(C)c2c1cnn2CCNS(C)(=O)=O`: 7.55%. Next, `O=C(c1ncn2c1CNS(=O)(=O)c1ccccc1-2)N1CC=CC1`: 10.5%; `Clc1ccc(CNc2ccc(Cl)cn2)cc1`: 6.96%. For the compound `Cc1cnn(CC2CN(Cc3csc(C4CCCC4)n3)CCO2)c1` (configuration not stated), the cytotoxicity at 10 µM is -5.47%. Regarding `N#Cc1cn(C2CC2)c(=O)n(CC(O)c2ccc(Cl)cc2)c1=O` (configuration not stated), the cytotoxicity at 10 µM was -5.78%. Turning to `Cc1ncn(-c2cc(N3CCN(S(C)(=O)=O)CC3)ncn2)c1C`, the cytotoxicity at 10 µM was found to be 6.23%. `COCC(=O)NCc1cc(=O)n2c(n1)CN(CC1CCOC1)CCC2` (configuration not stated): the cytotoxicity at 10 µM amounted to 1.47%.

For the compound `CCN(CC)c1ccc2ccc(C(=O)N3CCCCO3)cn12`, the cytotoxicity at 10 µM turned out to be 5.33%. For `CN1[C@H](CN2CCCC2)C[C@@H]2CN(C(=O)c3cccn3C)CC[C@@H]21`, the cytotoxicity at 10 µM stood at 5.57%. As for `CC(C)C(=O)NC(Cc1cc(N(C)C)nc(C2CC2)n1)c1ccccc1` (configuration not stated), the cytotoxicity at 10 µM came to 3.37%. Next, `COC(=O)[C@H](CCSC)NC(=O)Cn1ccc2c(Cl)cccc21`: 2.17%; `Cc1cc(C)n(CC2CCCN2C(=O)c2c[nH]c3ncccc23)n1` (configuration not stated): -0.808%; `CN(C)CCN1C[C@@H]2OCCN(Cc3cnn(C)c3)[C@@H]2C1`: -140%. Next, `Cc1nc(Nc2nnc(C)s2)cc(C2CCCN2)n1` (configuration not stated): 3.81%; `CCn1cc(CN2CCc3nc(N4CCOCC4)nc(O)c3CC2)cn1`: -5.59%. As to `Cc1csc(CNC(=O)N(C)Cc2ccc3c(c2)OCCO3)n1`, the cytotoxicity at 10 µM came to 5.38%.

As for `O=C(O)c1cn(CC2CCCN(c3ccc4ccccc4n3)C2)nn1` (configuration not stated), the cytotoxicity at 10 µM was -7.14%.

As for `CN(C)C(=O)c1n[nH]c2c1CN(CC1CCC1)C2`, the cytotoxicity at 10 µM was -2.22%.

Regarding `O=C1NC2(CCN(Cc3ccsc3)CC2)CC1c1ccncc1` (configuration not stated), the cytotoxicity at 10 µM is 4.93%. As for `CCc1cnc(NCCS(=O)(=O)CC(C)C)nc1`, the cytotoxicity at 10 µM was -13%. In the case of `CC(C)c1nnc(NC(=O)N2CCCC2c2ccncc2)s1` (configuration not stated), the cytotoxicity at 10 µM was found to be 5.6%. On to `CCn1c(CN2CCCC(Cn3cncn3)C2)nc2c(F)cccc21` (configuration not stated), for which the cytotoxicity at 10 µM amounted to 6.49%. In the case of `Cc1ccc2[nH]c(C(=O)NCCCn3ccnn3)c(C)c2c1`, the cytotoxicity at 10 µM was found to be 5.36%. `CC(C)Cc1noc(CN2CCOCC2)n1`: the cytotoxicity at 10 µM was -2.27%. Regarding `NC(=O)c1ccc(CN2CCC(N3CCCC3)CC2)cc1`, the cytotoxicity at 10 µM is -2.3%. For `CCn1cnnc1C1CCN(C(=O)Cc2ccc(OC)c(F)c2)CC1`, the cytotoxicity at 10 µM is -7.54%. On to `Cc1ncsc1CN1CCn2c(COCC3CC3)cnc2C1C` (configuration not stated), for which the cytotoxicity at 10 µM is -1.82%. As for `CNC(=O)C1CN(C(=O)c2cccnc2)CCN(S(C)(=O)=O)C1` (configuration not stated), the cytotoxicity at 10 µM turned out to be 1.45%. Regarding `CC(C(=O)N1CCC(Cc2ccc(F)cc2)CC1)n1ccnc1` (configuration not stated), the cytotoxicity at 10 µM stood at 4.57%. Next, `COc1cccc(F)c1CN1CCC(c2nc(C)cc(C)n2)C1` (configuration not stated): 6.83%; `NC(=O)C1CCN(C(=O)c2cccn2Cc2cccs2)CC1`: -4.08%.

Take `COCC(C)(C#N)NC(=O)c1cn(-c2cccc(Cl)c2F)nn1` (configuration not stated): the cytotoxicity at 10 µM came out at 0.472%.

`O=C(c1ccncc1F)N1CC2CC1(C(=O)N1CCCC1)C2`: the cytotoxicity at 10 µM is -2.51%. Next, `CN1CCC(N2CC[C@@H]3[C@@H](CCC(=O)N3CCC3=CCCCC3)C2)CC1`: -6.53%; `O=C(C1=CCCC1)N1C[C@H]2CCC[C@@]2(COCc2ccncc2)C1`: 2.78%. Turning to `CNC(=O)CN1CCOCC12CCN(CCc1ccccc1)CC2`, the cytotoxicity at 10 µM was -76.8%. As for `Cc1nonc1OCCNC(=O)COc1ccc(F)cc1F`, the cytotoxicity at 10 µM was -1.17%.

Regarding `CCOc1cccc(CNc2ccccc2OC)c1O`, the cytotoxicity at 10 µM was 0.142%. Next, `Cc1ccccc1C(O)CNS(=O)(=O)Cc1cccc(C#N)c1` (configuration not stated): -5.43%; `O=C(NC1CCCC1)C1(Cc2cc(C3CCOC3)no2)CCNCC1` (configuration not stated): -1.57%. Take `CN(Cc1ccccc1O)C(=O)NC1CCCN(c2ncccn2)C1` (configuration not stated): the cytotoxicity at 10 µM is -0.421%. Turning to `O=C(NCCCF)N1CCC(n2ccc(C(F)(F)F)n2)CC1`, the cytotoxicity at 10 µM is -5.29%.

`N#CCCN(CCC#N)Cc1ccc(Br)c2cccnc12`: the cytotoxicity at 10 µM was 1.73%. Next, `CCN(C(=O)Cn1cc(Cl)cn1)c1ccccc1`: -8.01%. In the case of `Cn1nccc1-c1cccc(CC2CCN(S(C)(=O)=O)C2)n1` (configuration not stated), the cytotoxicity at 10 µM turned out to be 4.54%. Next, `Cc1cn2nc(N3CCCC3C(=O)N3CCSCC3)sc2n1` (configuration not stated): 10.9%; `N#Cc1ccc(N2CCC3(CCCN(c4ccccn4)C3)C2)nc1` (configuration not stated): 15.6%; `NCc1cccc(-c2cccnc2C(=O)NCCN2CCOCC2)c1`: -1.29%. As for `O=C(Nc1cnn(Cc2ccccc2)c1)N1CCN(CCO)CC1`, the cytotoxicity at 10 µM was 2.11%. Regarding `O=C(NCCc1ccncc1)[C@H]1CC[C@@H]2[C@@H](CCN2CC2CC2)O1`, the cytotoxicity at 10 µM came out at 0.545%. Next, `Cc1ccccc1S(=O)(=O)N1CCC(c2[nH]ncc2C)C1` (configuration not stated): -21.1%.

In the case of `N#Cc1cccnc1OC1CCN(C(=O)NCc2ccccc2)CC1`, the cytotoxicity at 10 µM was 1.38%. Take `Cc1nc2cc(=O)[nH]n2c(C)c1CC(=O)NCCCc1ccccc1`: the cytotoxicity at 10 µM is -7.33%. For the compound `CC1=Nc2c(c(=O)[nH]n2C(C)C)C(c2ccc3c(c2)OCCO3)S1` (configuration not stated), the cytotoxicity at 10 µM is -1.01%. Regarding `O=C(NCCc1ccccn1)C1(n2cnnn2)CCCCC1`, the cytotoxicity at 10 µM amounted to 0.801%. Regarding `CCCC1CCCN(C(=O)CCn2cccn2)CC1` (configuration not stated), the cytotoxicity at 10 µM is -9.48%. As to `CC(C)(C)CCCC(=O)NS(=O)(=O)CC1CC1`, the cytotoxicity at 10 µM is -6.19%. For the compound `COCCO[C@H]1CCN(C(=O)C2CCOCC2)[C@H]1Cc1ccncc1`, the cytotoxicity at 10 µM is 4.32%.

Regarding `Cc1c(C(=O)N2CCCC(O)(CN(C)C)CC2)c2cc(O)ccc2n1C` (configuration not stated), the cytotoxicity at 10 µM was -119%. For `COCC1CN(Cc2ccc(C)o2)Cc2ncn(CC3CC3)c21` (configuration not stated), the cytotoxicity at 10 µM was -11%.

On to `COCCN1C(=O)C[C@H]2[C@H]1CCN2Cc1cccc(C#N)c1`, for which the cytotoxicity at 10 µM is 2.55%. For `CCOC(=O)NCCC(=O)NCc1ccc(Oc2cccc(F)c2)nc1`, the cytotoxicity at 10 µM stood at 10.9%.

Consider `c1cc(C2CCN(C3CCCCC3)C2)n[nH]1` (configuration not stated), for which the cytotoxicity at 10 µM is 1.65%. Next, `Cn1cc(CN2CCc3nc4ccccc4c(=O)n3CC2)cn1`: -1.57%. Next, `CC(C)c1nc(CN2CCCC(O)C2)cs1` (configuration not stated): -7.13%; `Cc1cnn(CC2CN(Cc3nc(C4CC4)no3)CCO2)c1` (configuration not stated): -4.26%; `COCC(=O)N1CCC(C(=O)Nc2ccc(S(N)(=O)=O)cc2)CC1`: -1.47%. With `Cc1cnc(-c2nc(NC3CC3)ncc2-c2onc(C)c2C)cn1`, the cytotoxicity at 10 µM is -27.9%. Next, `CN1C(=O)CCC12CCN(S(=O)(=O)c1ccccc1)CC2`: -9.75%; `CCN(CC)S(=O)(=O)CC(=O)N1CCc2ccc(Cl)cc21`: -5.42%; `O=C1NC[C@H]2CN(C3CCOCC3)CCN12`: -1.95%. Take `c1cc(CNCC2CNc3ccnn3C2)cc(N2CCCCC2)n1` (configuration not stated): the cytotoxicity at 10 µM was found to be 6.91%. Consider `Cc1cc2cccc(C(=O)N3CCOC4(CNCCOC4)C3)c2o1` (configuration not stated), for which the cytotoxicity at 10 µM is -2.21%. As for `O=C(O)[C@]12CCCN(Cc3ccco3)C[C@H]1CN(c1ncccn1)C2`, the cytotoxicity at 10 µM came to 7.34%. With `NC(=O)N1CCC2(CCN(Cc3ccccn3)C2=O)C1` (configuration not stated), the cytotoxicity at 10 µM was 3.39%. With `Cn1cc(CN2C[C@@H]3CN(C(=O)c4cccn4C)CCO[C@@H]3C2)cn1`, the cytotoxicity at 10 µM is -110%. Consider `CC(=O)N1CCC2(CC1)CN(C(C)C)c1ccc(F)cc12`, for which the cytotoxicity at 10 µM is -110%. Next, `O=C(NCC(O)COc1cccc(F)c1)C1(c2ccc(F)cc2)CC1` (configuration not stated): 0.884%; `COC(=O)C(c1cc(F)ccc1F)N(C)C(=O)c1ccccn1` (configuration not stated): -2.72%. On to `O=C(CCOc1ccc(Br)cc1)N1CCN(c2cnccn2)CC1`, for which the cytotoxicity at 10 µM amounted to 0.207%. Regarding `CCc1nc(CC(=O)N2CCn3c(nnc3C(C)C)C2)cs1`, the cytotoxicity at 10 µM was -6.72%.

In the case of `CC(c1ccco1)N(C(=O)NCc1ccon1)C1CC1` (configuration not stated), the cytotoxicity at 10 µM was determined as 0.805%.

Regarding `N#Cc1cccc(CNc2ccc(F)cc2OCCO)c1`, the cytotoxicity at 10 µM is -2.03%. Take `CCN(Cc1cccc(C)c1)Cn1nc(C)c2c(C)onc2c1=O`: the cytotoxicity at 10 µM is -1.03%. As to `COC(=O)CC1CSCCN1C(=O)CCc1c(C)nn(C)c1C` (configuration not stated), the cytotoxicity at 10 µM is -2.65%.

`Cc1cc(NC(=O)C2CN(Cc3ccccc3)CCO2)ccn1` (configuration not stated): the cytotoxicity at 10 µM is 54.9%. For the compound `Cc1nc(-c2ccnc(N3CCNCC3)n2)no1`, the cytotoxicity at 10 µM is 2.63%.
